Data on three compounds can be found in PMC3498827 (The Biochemical journal, 2012).

One data set has as its target wild-type LmPYK (Leishmania mexicana, UniProt Q27686). Description: qHTS / LmPYK activity assay. Format: biochemical. On the technique in general: In qHTS, concentration-response curves come from the screen itself.
The next data set is described as follows: Chemical stability. The conditions noted are these: hydrolysis of the linkage to saccharin moiety.
The target in data set [1] is Lys335Arg mutant of LmPYK (Leishmania mexicana, UniProt Q27686, K336R). The data set can be described thus: PYK inhibitor assay with Lys335Arg mutant. It is filed as biochemical. The note with it: 50 µM DBS, 0.4 mM PEP, identical assay conditions to wild-type.
The target in a further data set is LmPYK (Leishmania mexicana, UniProt Q27686). The data set can be described thus: PYK inhibitor assay. Format: biochemical. In short, it runs like this:
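Pre-incubation mix held at 25 °C: LmPYK 1.6 U/mL, 0.4 mM PEP, 3.2 U/mL lactate dehydrogenase and 0.2 mM NADH in 50 mM TEA pH 7.2, 100 mM KCl, 3 mM MgCl2, 10% glycerol. Test compound (final 50 µM, from DMSO stock) added last; buffer-only control. Every 20 min […], an aliquot was started with 0.2 mM ADP (final). A340 decrease followed for 2 min. Initial rate expressed as % of control.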

In data set [2] the target is rabbit lactate dehydrogenase (Oryctolagus cuniculus, UniProt P13491). The data set can be described thus: Inhibition of coupling enzyme lactate dehydrogenase. Format: biochemical. The conditions noted are these: active-site Lys56.
A short description of another data set: Solubility. It is filed as physicochemical. The conditions noted are these: relative to original screening hit NCGC00186526.
In a further data set the target is HsRPYK (Homo sapiens, UniProt P30613). Description: Inhibition of HsRPYK. Format: biochemical.
Sequence of HsRPYK (P30613 whole entry): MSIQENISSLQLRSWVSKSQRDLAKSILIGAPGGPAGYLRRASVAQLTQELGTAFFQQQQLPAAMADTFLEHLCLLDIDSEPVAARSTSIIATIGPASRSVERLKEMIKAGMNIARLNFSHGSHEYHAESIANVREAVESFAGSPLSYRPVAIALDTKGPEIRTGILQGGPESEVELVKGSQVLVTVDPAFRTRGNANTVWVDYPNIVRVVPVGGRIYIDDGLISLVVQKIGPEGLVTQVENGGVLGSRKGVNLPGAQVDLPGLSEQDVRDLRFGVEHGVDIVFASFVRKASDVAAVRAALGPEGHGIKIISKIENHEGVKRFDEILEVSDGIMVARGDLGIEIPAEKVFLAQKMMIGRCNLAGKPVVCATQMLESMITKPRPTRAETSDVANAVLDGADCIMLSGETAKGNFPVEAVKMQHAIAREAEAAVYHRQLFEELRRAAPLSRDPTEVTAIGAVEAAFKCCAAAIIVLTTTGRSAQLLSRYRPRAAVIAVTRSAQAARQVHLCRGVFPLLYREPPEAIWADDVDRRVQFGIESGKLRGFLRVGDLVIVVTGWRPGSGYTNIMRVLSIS
Data set [3] relates to four human PYK isoenzymes. Description: Irreversible inhibition of human PYK isoenzymes. Format: biochemical.

What is called IC50 is the concentration that gives 50% inhibition. Low values mean greater potency, high ones weaker potency. Regarding `Cc1ccc(C)c(OC2=NS(=O)(=O)c3ccccc32)c1` [NCGC00186526], the IC50 on wild-type LmPYK was found to be 10 µM.
For the compound `Cc1ccc(C)c(SC2=NS(=O)(=O)c3ccccc32)c1` [NCGC00188411], the stability result in the data set “Chemical stability” is reported as “Stable”. Moreover, the IC50 at wild-type LmPYK was found to be 5 µM.
For orientation: inhibition means the percentage by which the read-out fell short of the control. For `O=C(O)c1ccc(SC2=NS(=O)(=O)c3ccccc32)cc1` [DBS, 4-[(1,1-dioxo-1,2-benzothiazol-3-yl)sulfanyl]benzoic acid], the “change in activity over time” value in data set [1] was “essentially no change in activity over time”. For the same compound, the “time to maximal inhibition” value on LmPYK (50 µM DBS, 25 °C) is ~ 250 min. Also, the inhibition at 50 µM at LmPYK (read-out: Maximal inhibition) was around 80%. Moreover, the “inhibition of rabbit lactate dehydrogenase” value in data set [2] is recorded as “inability of DBS to inhibit”. The stability result in “Chemical stability” is “improved stability and solubility profiles”. Moreover, in “Solubility”, the solubility entry is “improved stability and solubility profiles”. Besides, the IC50 against HsRPYK was found to be 8 µM. The irreversible inhibition result in data set [3] is “irreversibly inhibited”.
